Laboratory results published in ChEMBL document CHEMBL3271978, “Synthesis and some pharmacological properties of [4-homoserine]oxytocin” (J Med Chem, 1977).
Positions of bridges follow the written chain, without caps; N, C: chain ends. Non-standard residues stand in square brackets, D forms with d. Residues, ends and D or L forms follow the SMILES beside them. hSer = N[C@@H](CCO)C(=O)O

Tests used:
[1] = Ratio of oxytocic potency in rat uterus to antidiuretic activity in iv dosed hydrated rat anesthetized with ethanol
Rattus norvegicus [2] = assay: Oxytocic activity in iv dosed lactating rat anesthetized with pentobarbital assessed as milk ejection; type: functional
Summary of the method: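 Lactating rats anesthetized with pentobarbital received peptide by intravenous injection; milk-ejection response measured relative to USP posterior pituitary reference standard.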

[3] = Ratio of oxytocic potency in rat uterus to vasopressor activity in phenoxybenzamine-treated rat under urethane anesthesia
[4] = Oxytocic potency in rat uterus in presence of 0.5 mM Mg2+; type: functional
Summary of the method: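 Isolated rat uterus suspended in solution containing 0.5 mM Mg2+; oxytocic activity assayed against USP posterior pituitary reference standard.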

Rattus norvegicus [5] = organism: Rattus norvegicus; assay: Vasopressor activity in phenoxybenzamine-treated rat under urethane anesthesia; type: ADME, organism-based; conditions: in vivo
Summary of the method: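 Rats pretreated with phenoxybenzamine, under urethane anesthesia; pressor response assayed against USP posterior pituitary reference standard.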

[6] = Oxytocic potency in rat uterus; type: functional
Summary of the method: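 Isolated rat uterus suspended in bath solution without Mg2+; oxytocic activity assayed against USP posterior pituitary reference standard.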

Rattus norvegicus [7] = assay: Antidiuretic activity in iv dosed hydrated rat anesthetized with ethanol; type: ADME, organism-based, Urine; conditions: in vivo

SMILES | Activity (Rattus norvegicus [5]) [U/mg] | Activity (Rattus norvegicus [7]) [U/mg] | Ratio [1] | Activity (Rattus norvegicus [2]) [U/mg] | Ratio [3] | Activity [4] [U/mg] | Activity [6] [U/mg]
CC[C@H](C)[C@@H]1NC(=O)[C@H](Cc2ccc(O)cc2)NC(=O)[C@@H](N)CSSC[C@@H](C(=O)N2CCC[C@H]2C(=O)N[C@@H](CC(C)C)C(=O)NCC(N)=O)NC(=O)[C@H](CC(N)=O)NC(=O)[C@H](CC(N)=O)NC1=O (H-CYINNCPLG-NH2; disulfide 1-6) | 0.12 | 0.044 | 929 | 300 | 823 | 490 | 108
CC[C@H](C)[C@@H]1NC(=O)[C@H](Cc2ccc(O)cc2)NC(=O)[C@@H](N)CSSC[C@@H](C(=O)N2CCC[C@H]2C(=O)N[C@@H](CC(C)C)C(=O)NCC(N)=O)NC(=O)[C@H](CC(N)=O)NC(=O)[C@H]([C@@H](C)O)NC1=O (H-CYITNCPLG-NH2; disulfide 1-6) | 0.43 | 1.8 | 510 | 543 | 2150 | 719 | 923

Now from value to molecule, other results behind:

Activity (Rattus norvegicus [5]) [U/mg] | Activity (Rattus norvegicus [7]) [U/mg] | SMILES | Ratio [1] | Activity (Rattus norvegicus [2]) [U/mg] | Ratio [3] | Activity [4] [U/mg] | Activity [6] [U/mg]
0.028 | 0.06 | CC[C@H](C)[C@@H]1NC(=O)[C@H](Cc2ccc(O)cc2)NC(=O)[C@@H](N)CSSC[C@@H](C(=O)N2CCC[C@H]2C(=O)N[C@@H](CC(C)C)C(=O)NCC(N)=O)NC(=O)[C@H](CC(N)=O)NC(=O)[C@H](CO)NC1=O (H-CYISNCPLG-NH2; disulfide 1-6) | 80 | 255 | >1950 | 331 | 148
0.021 | 0.24 | CC[C@H](C)[C@@H]1NC(=O)[C@H](Cc2ccc(O)cc2)NC(=O)[C@@H](N)CSSC[C@@H](C(=O)N2CCC[C@H]2C(=O)N[C@@H](CC(C)C)C(=O)NCC(N)=O)NC(=O)[C@H](CC(N)=O)NC(=O)[C@H](CCO)NC1=O (H-CYI[hSer]NCPLG-NH2; disulfide 1-6) | 520 | 357 | 5950 | 380 | 125
– | 4 | CC[C@H](C)[C@@H]1NC(=O)[C@H](Cc2ccc(O)cc2)NC(=O)[C@@H](N)CSSC[C@@H](C(=O)N2CCC[C@H]2C(=O)N[C@@H](CC(C)C)C(=O)NCC(N)=O)NC(=O)[C@H](CC(N)=O)NC(=O)[C@H](CCC(N)=O)NC1=O [OXYTOCIN] | – | 474 | – | 486 | 520
